Most compounds without a hit are left out; they make up all but 2.2% or so of the library.
Hck Nef HTS – inhibitors of human Hck kinase activated by Nef; 0.68% of 220,000 active; P08631; Recombinant Hck-YEEI plus Nef, Z-Lyte FRET kinase assay; inhibition, % at 20 µM; AID 463187;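 active means Hck-Nef kinase inhibition above about 50%, limit read from the data; inactive means inhibition below that limit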;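 further: 0% = DMSO with Hck plus Nef and 100% = Hck alone without Nef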
RanGTP-Imp inh – inhibitors of RanGTP-importin-beta interaction, primary screen, biochemical, FRET, CFP-Ran, YFP-importin-beta, homogeneous; cell-free CFP-Ran/YFP-importin-beta FRET ratio; inhibition, % (no concentration beside the values); 1.1% of 300,000 active; AID 2216;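 active means more than half of the replicate wells show a fall in the fluorescence ratio signal beyond about 16%, limit read from the data, passing the limit was not always enough; inconclusive means exactly half of the replicate wells pass the set limit; inactive means fewer than half of replicates pass the limit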;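 further: 0% = DMSO wells and 100% = Ran loaded with GDP instead of GTP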
Runt-SMMHC FRET – blocks binding of human RUNX1 Runt domain to CBFb-SMMHC; Q01196+Q13951; Cerulean-Runt/Venus-CBFb-SMMHC FRET ratio 530/480, 1 h; inhibition, % at 20 µM; 0.74% of 220,000 active; AID 1434;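 active means mean inhibition across duplicate retests at 20 µM reaching about 50%, limit read from the data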;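 further: 0% = DMSO wells and 100% = wells with excess untagged CBFb-SMMHC; inhibitors lower the FRET ratio by blocking Runt binding to CBFb-SMMHC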
Runt-CBFb FRET – Runt domain-CBFb interaction inhibition; 0.46% of 220,000 active; Cerulean-Runt/Venus-CBFb FRET ratio 530/480, 1 h; inhibition, % at 20 µM;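 active means inhibition over about 50% at 20 µM in the single-dose screen, limit read from the data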;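 further: 0% = DMSO wells and 100% = excess unlabeled CBFb competitor control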
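test system = Cerulean-tagged RUNX1 Runt domain (FRET donor) fusion protein | reagent = Venus-CBFb binding partner, 100 nM | incubation = protein complex preformed 1 h, compound exposure 1 h, room temperature, dark | detection = FRET fluorescence | read-out basis = loss of energy transfer signal | controls = 5 µM unlabeled CBFb as full-inhibition high control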
PERK inhibitor – inhibitors of human PERK kinase | Q9NZJ5 | CHO PERK-DD fusion, SEAP luminescence translation reporter | inhibition, % at 5.6 µM | 0.17% of 220,000 active;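 active means inhibition above the mean inhibition of all tested compounds plus 3 SD, set separately per screening campaign, cut at about 2.9% in these data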;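 further: PERK kinase domain activated by AP20187 dimerizer at 100 nM; 0% = DMSO with dimerizer and 100% = rapamycin at 8.4 µM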
eIF4E-4G inh – inhibitors of eIF4E and eIF4G interaction in translation initiation. TR-FRET eIF4E-eIF4GI(517-606) binding, 2 h. inhibition, % at 21.7 µM. 0.37% of 220,000 active;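 active means inhibition above about 30%, limit read from the data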;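 further: 0% = full FRET control wells and 100% = background wells lacking eIF4GI fragment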
* hit, by the source's call; ? = inconclusive; / = not tested or not shown; [ ] = dose if it differs, or a comment.

SMILES	Hck Nef HTS	RanGTP-Imp inh	Runt-SMMHC FRET	Runt-CBFb FRET	PERK inhibitor	eIF4E-4G inh
CC(C)c1ccc(NC(=O)c2ccc3c(c2)CCN3S(C)(=O)=O)cc1	/	2.9	/	/	/	/
CC(O)Cc1cn(CC(=O)N2CCNCC2)nn1 (stereo not drawn)	27.5	3.4	0.7	0.9	/	-7.5
COC(=O)[C@H]1[C@H]2C[C@@H]3c4[nH]c5cc(OC)ccc5c4CCN3C[C@H]2C[C@@H](OC(=O)c2ccc(N)cc2)[C@@H]1OC	27.7	11.4	-12.7	-2.7	0.2	0.7
COc1cccc(C(=O)Nc2sc3c(c2C#N)CCN(C(C)=O)C3)c1	25.7	/	51.1*	21.2	-0.3	1.2
N#C/C(=C\c1ccc(O)c(O)c1)C(=O)Nc1cccc2ncccc12	/	93.3*	/	/	/	/
CCc1ccc(NC(=O)CN(c2ccc(OC)cc2)S(=O)(=O)c2c(C)[nH]c(=O)[nH]c2=O)cc1	/	1.0	/	/	/	/
CCOC(=O)/C(C#N)=C\c1cc(C)n(-c2ccccc2)c1C	-0.4	?	1.2	-0.9	0.5	1.3
O=C(C1CC(c2ccc(F)cc2)=NO1)N1CCc2ccccc2C1 (stereo not drawn)	1.4	4.4	-2.3	2.4	0.1	-7.4
O=C(NNC(=O)c1ccccc1)C(=O)N1CCCCC1	0.8	7.4	-0.1	2.5	3.1*	0.8
O=c1c(C=Nc2ccc(Cl)cc2)c[nH]n1-c1cccc(Cl)n1	25.8	-2.8	-4.3	-2.3	1.4	8.9
O=[N+]([O-])c1ccc2c(c1)N([O-])C1(CCCCC1)[N+]2=O	-17.9	/	72.6*	25.8	-1.3	5.3
COC(=O)c1sc(=S)n(Cc2ccccc2)c1C	2.0	-1.7	-0.5	0.1	-0.1	-0.4
O=C(NCc1ccccc1F)c1ccc2c(c1)OCO2	-0.9	15.9*	0.7	1.1	-0.4	-2.5
CCCCOC(=O)C(C)Nc1n[nH]c(=O)[nH]c1=O (stereo not drawn)	-0.1	?	39.3	1.3	2.9*	8.7
Cc1ccc(-c2nc(-c3nccc4ccccc34)oc2-c2ccccc2)cc1	33.4	1.1	72.2*	6.9	1.2	-4.4
COc1cc(/C=C(/C#N)c2nc(-c3cc4ccccc4oc3=O)cs2)cc([N+](=O)[O-])c1O	113.8*	/	-28.9	-13.6	1.9	61.6*
CC(C)(C)c1ccc(C(=O)NNC(=O)C(=O)N2CCCCC2)cc1	1.9	/	-4.8	-0.4	0.9	-1.9
Cc1ccc(S(=O)(=O)/N=C(/Nc2cccc3ccccc23)c2ccc(F)cc2)cc1	/	1.4	/	/	/	/
CC(C)(C)C(=O)NC1CC2CCCC(C1)N2C(=O)Nc1cccc(Cl)c1 (stereo not drawn)	/	1.2	/	/	/	/
Nc1c(C(=O)NCC2CCCO2)sc2nc3c(c(-c4ccco4)c12)CC/C3=C\c1ccco1 (stereo not drawn)	88.3*	/	-2.9	29.0	0.3	18.7
Cc1cccc(-n2c(O)c(C=Nc3ccccc3-c3n[nH]c(=S)[nH]c3=O)c3ccccc3c2=O)n1	-14.1	5.3	9.8	7.4	0.3	49.8*
CC(=O)c1cnc2c(-c3ccccc3)c(C)nn2c1C	14.1	0.7	-9.1	-1.6	-0.4	1.2
CN(C)CC(c1ccccc1)c1ccccc1	14.2	-4.3	-1.6	0.5	4.3*	1.0
COC(=O)CCCNS(=O)(=O)c1ccc2ccccc2c1	9.4	/	-2.3	-2.3	0.4	-0.2
c1ccc2[nH]c(CN3CCOCC3)nc2c1	2.2	0.3	0.9	0.1	-0.3	-0.6
SMILES	Hck Nef HTS	RanGTP-Imp inh	Runt-SMMHC FRET	Runt-CBFb FRET	PERK inhibitor	eIF4E-4G inh
CCn1ncc(Br)c1C(=O)Nc1sc2c(c1C(N)=O)CCC2	1.5	46.8*	-3.4	3.5	-0.2	-0.9
CCOC(=O)CSc1nc2ccccc2c(=O)n1Cc1ccco1	-9.9	-1.7	0.9	-0.2	-0.9	-3.9
Cc1ccc(/C=C/C2=Cc3c(sc(NC(=O)CSc4n[nH]c(N)n4)c3C#N)C(C)(C)C2)o1	63.8*	-11.3	11.8	19.4	0.7	-0.2
CCOC(=O)c1c(C)[nH]c(C(=O)CN2C(=O)NC3(CCCC3)C2=O)c1C	11.3	3.4	3.6	-2.8	-0.8	-2.8
COc1cc(N=c2ssnc2Cl)cc(OC)c1OC	-4.0	4.8	50.2	33.7	-0.3	66.9*
Cc1ccc(S(=O)(=O)c2c(N)n(Cc3ccco3)c3nc4ccccc4nc23)cc1	26.3	?	/	44.7	-0.9	1.1
CCCCOC(=O)CCn1[nH]c(=O)c2ccccc2c1=O	0.1	-3.5	-0.2	-0.6	0.4	-9.7
C/C(CCC(=O)OC[C@H]1O[C@H](C#Cc2ccccc2)C=C[C@@H]1Oc1ccc(C)cc1)=N\O[C@@H](C)CN1CCCCc2nc(C)c(C)cc21	6.1	/	-10.1	-6.3	-0.1	3.3
O=C(/C=C/c1ccco1)c1ccccc1O	18.0	2.4	-1.1	8.2	-0.2	82.0*
CCOC(=O)C(=O)N/N=C/c1ccc(F)cc1	4.0	?	-1.2	0.6	-0.5	4.3
CN(Cc1ccco1)C(=O)C1CCN(c2nnc(-n3cccc3)s2)CC1	/	4.5	/	/	/	/
COCCCNC(=S)N1CCCN(c2nc3cc(C)c(C)cc3cc2C#N)CC1	26.4	56.6*	21.1	15.8	-1.1	1.1
O=C1NC2=C(C(=O)CCC2)C(c2ccccc2Cl)N1 (stereo not drawn)	/	-4.8	/	/	/	/
Cc1cc(N2CCOCC2)n2nc(C)c(-c3ccccc3)c2n1	1.4	/	135.8	85.7*	-0.4	88.9*
CCc1ccc(-c2cn3nc(C)c(C)nc3n2)cc1	21.5	106.7*	74.3	/	0.1	4.6
O=C(/C=C/c1ccco1)c1cccnc1	/	0.8	/	/	/	/
CCc1ccc(-c2cc(C(F)(F)F)n3nc(C(=O)Nc4c(C)nn(Cc5ccc(F)cc5)c4C)cc3n2)s1	7.9	58.4*	12.9	10.6	0.0	0.6
Clc1ccc(N=c2ssnc2Cl)cc1	-21.2	-1.8	46.7	40.6	0.0	30.7*[fluorescence artefact?]
COc1ccc(C(=O)Oc2cc(OC)cc(OC)c2C(C)=O)cc1	-5.3	1.9	-3.9	-0.1	-0.3	0.8
c1ccc2c(Nc3nncs3)c3ccccc3nc2c1	26.0	59.4*	17.2	8.8	-0.1	1.2
COc1ccc(CN(C#N)c2nc(C)cc(C)n2)cc1	/	-2.3	/	/	/	/
N#Cc1c2ccc(OCC(=O)NCc3ccco3)cc2n2ccccc12	/	20.9*	/	/	/	/
CCOC(=O)c1[nH]c(C)c(C(=O)N2CCN(C(=O)OCC)CC2)c1CC	1.4	-1.8	-3.2	-0.1	-0.6	-2.9
O=C(NC(NNc1ccc([N+](=O)[O-])cc1)(C(F)(F)F)C(F)(F)F)c1ccccc1Cl	-1.0	23.1*	-6.7	-1.4	0.2	-5.8
Cn1c2ccccc2c(=O)c2cc(C#Cc3ccc(N)cc3)ccc21	/	50.3*	/	/	/	/
CCc1cc2c(COC(=O)c3cccc(S(C)(=O)=O)c3)cc(=O)oc2cc1O	/	8.5	/	/	/	/
Cc1ccc2nc3c(cc(C(=O)NC4CCCC4)c(=N)n3CCCn3ccnc3)c(=O)n2c1	109.8*	156.2*	/	/	0.7	-1.2

Assay outcomes from PubChem BioAssay.
